Measured values: ChEMBL document CHEMBL1165951, “Improved synthesis and in vitro/in vivo activities of natural product-inspired, artificial glutamate analogs” (Bioorg Med Chem, 2010)
Calls of active or inactive are those of the source. The rule behind the calls is not given here.

Assays:
[1] = test system: Mus musculus; experiment: Effect on neurological behavior in mouse assessed as induction of hyperactivity at 20 ug, icv up to 50 mins; format: functional, organism-based
Outline: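 Racemic analog given to mice as a single intracranial (ICV) injection of 20 μg/mouse. Behaviour was then observed, with the type and duration of any change in activity recorded. Animals were kept according to the NRC Guide for the Care and Use of Laboratory Animals.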

[2] = organism: Rattus norvegicus; experiment: Binding affinity to rat brain AMPA receptor at 10 uM by radioligand displacement assay
Outline: (§1)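 Radioligand displacement at AMPA, kainate and NMDA ionotropic glutamate receptor sites in rat brain synaptic membranes, with test compound at 1 × 10−5 M.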

[3] = organism: Rattus norvegicus; experiment: Binding affinity to rat brain kainate receptor at 10 uM by radioligand displacement assay; outline: as §1
[4] = target: Glutamate NMDA receptor (Rattus norvegicus) (UniProt P35439+Q00959+Q00960+Q00961+Q62645+Q8VHN2+Q9R1M7); experiment: Binding affinity to rat brain NMDA receptor at 10 uM by radioligand displacement assay; outline: as §1
[5] = organism: Rattus norvegicus; experiment: Binding affinity to glutamate receptor in rat hippocampal neurons assessed as reduction of action potential firing frequency at 10 uM by current- and voltage-clump electrophysiological analysis; format: tissue-based; details: Hippocampus
Outline: (§2)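 Cultured hippocampal neurons were recorded by current clamp, read as action potential firing frequency, and by voltage clamp, read as charge transfer during spontaneous excitatory synaptic currents. The value is the percent reduction, n = 3.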

[6] = organism: Rattus norvegicus; experiment: Binding affinity to glutamate receptor in rat hippocampal neurons assessed as reduction of spontaneous excitatory synaptic current at 10 uM by current- and voltage-clump electrophysiological analysis; format: tissue-based; details: Hippocampus; outline: as §2

Structure (SMILES) | Activity [1] | Activity [2] | Activity [3] | Activity [4] | inhibition [5] [%] | inhibition [6] [%]
O=C(O)C[C@]12O[C@@H]3[C@@H](O)[C@@H](O)CN[C@@H]3[C@H]1CN[C@@H]2C(=O)O (relative stereo) | inactive |  |  |  |  | 
O=C(O)C[C@]12O[C@@H]3CCCCO[C@@H]3[C@H]1CN[C@@H]2C(=O)O | Active | inactive | inactive | inactive |  | 
O=C(O)C[C@]12O[C@@H]3[C@@H](O)[C@@H](O)CO[C@@H]3[C@H]1CN[C@@H]2C(=O)O | inactive | inactive | inactive | inactive |  | 
O=C(O)C[C@]12O[C@@H]3C=CCCN[C@@H]3[C@H]1CN[C@@H]2C(=O)O (relative stereo) | inactive |  |  |  |  | 
O=C(O)C[C@]12O[C@@H]3C=CCO[C@@H]3[C@H]1CN[C@@H]2C(=O)O (relative stereo) | inactive |  |  |  |  | 
O=C(O)C[C@]12O[C@@H]3CCCCN[C@@H]3[C@H]1CN[C@@H]2C(=O)O (relative stereo) | inactive |  |  |  |  | 
O=C(O)C[C@]12O[C@@H]3C=CCN[C@@H]3[C@H]1CN[C@@H]2C(=O)O (relative stereo) | inactive |  |  |  | 52 | 31
O=C(O)C[C@]12O[C@@H]3[C@@H](O)[C@@H](O)CCN[C@@H]3[C@H]1CN[C@@H]2C(=O)O (relative stereo) | inactive |  |  |  |  | 
O=C(O)C[C@]12O[C@@H]3CCCN[C@@H]3[C@H]1CN[C@@H]2C(=O)O (relative stereo) | inactive |  |  |  |  | 
O=C(O)C[C@]12O[C@@H]3C=CCCO[C@@H]3[C@H]1CN[C@@H]2C(=O)O (relative stereo) | Active |  |  |  |  | 
O=C(O)C[C@]12O[C@@H]3[C@@H](O)[C@@H](O)CCO[C@@H]3[C@H]1CN[C@@H]2C(=O)O | Active | inactive | inactive | inactive |  | 
O=C(O)C[C@]12O[C@@H]3CCCO[C@@H]3[C@H]1CN[C@@H]2C(=O)O | Active | inactive | inactive | inactive |  | 
